Read-outs that look alike come from different tables or passages of the source. One block for each compound: values may come before it.
How the values were obtained:
[1] = test system: monocarboxylate transporter 1 (MCT1); conditions: AZD3965 1.1 mg/kg; same mouse model; ref Dillemuth et al. [2025]; cited from earlier work
[2] = test system: intracranial BT12 glioblastoma xenografts; test: PET imaging of mice with intracranial BT12 glioblastoma xenografts; assay type: in vivo, mouse; conditions: for SUV in healthy brain: i.v.
Outline: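 Mice were imaged 21 days after intracranial BT12 inoculation, under 1–2% isoflurane on a heating pad. Non-contrast HRCT came first, then the tracer (4.70 ± 0.44 MBq, 0.10 ± 0.06 µg) i.v. via tail-vein cannula and 60-min dynamic list-mode PET. For blocking, the MCT1 inhibitor (1.1 mg/kg) was given i.v. 15 min before tracer. SUV was corrected for injected dose, body weight and tail/cannula residue; TBR was also derived. Data are mean ± SD, unpaired t-test.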

[3] = ref Dillemuth et al. [2025]; cited from earlier work
[4] = Ex vivo biodistribution in mice with glioblastoma; design: species or system mouse; conditions: no blocking, 60 min postinjection, gamma counting, mean, n=7 ([18F]FNA-N-CooP), n=4 ([18F]FNA)
[5] = In vivo stability analysis; design: species or system mouse; conditions: mice with BT12 glioblastoma, i.v.
Outline: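 After 60-min dynamic PET following tail-vein i.v. injection of the 18F-labelled peptide tracer, heparinized blood was centrifuged (2,100 × g, 5 min). Plasma was deproteinized with an equal volume of acetonitrile (14,000 × g, 3 min, RT), and fractions were gamma-counted. Protein-free plasma and acetonitrile-extracted brain homogenate were run on radio-HPLC (C18, 0.1% TFA water/acetonitrile, 12–80% B gradient). Peaks were assigned by reference retention times and co-injection.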

[6] = PET, glioblastoma mice, no blocking, mean ± SD, n = 4
[7] = PET, no blocking, single mouse (one of two)

Compound: Cc1[nH]nc(C(F)(F)F)c1Cc1sc2c(c1C(=O)N1C[C@](C)(O)CO1)c(=O)n(C)c(=O)n2C(C)C [AZD3965]
reduction of glioblastoma uptake of [^18F]FNA [1]: 76%

tumor-to-brain ratio (TBR) [2, 6]: 1.51 ± 0.08 | SUV in healthy brain [2, 6]: 0.59 ± 0.05
Compound: O=C(O)c1ccc([18F])nc1 [[^18F]FNA, 6-[^18F]fluoronicotinic acid, reference compound]
in vivo stability [3]: stable in vivo

TBR [2, 7]: 1.28 | tumor SUV [2, 7]: 0.16
Compound: FB-CGLSGLGVA-NH2 [[^18F]FB-N-CooP]

SUV in tumor, blocking with AZD3965 ([2]; AZD3965 1.1 mg/kg i.v. 15 min before tracer, single mouse (one of two)): 0.17 | SUV in healthy brain [2, 6]: 0.11 ± 0.02 | %ID/g Kidney [4]: 8.88 ± 6.16 %ID/g | %ID/g Urine [4]: 772.29 ± 373.58 %ID/g | in vivo stability [5]: not stable in vivo
Compound: FNA-CGLSGLGVA-NH2 [[^18F]FNA-N-CooP]
